In ChEMBL document CHEMBL3351994, “Synthesis and biological evaluation of novel millepachine derivatives as a new class of tubulin polymerization inhibitors” (J Med Chem, 2014):
pIC50: −log10 of the molar value.

Assays:
[1] = Oral bioavailability in rat at 9 mg/kg; format: ADME, organism-based; conditions: in vivo
HepG2 [2] = assay: Induction of apoptosis in human HepG2 cells assessed as necrotic cells at 200 nM after 48 hrs by annexin-V-FITC and propidium iodide staining based flow cytometry (reference value: 2.16%); format: functional
[3] = Antiproliferative activity against human DLD1 cells assessed as inhibition of cell proliferation after 48 hrs by MTT assay; format: functional, cell-based; conditions: DLD-1, 48 h
Outline: (§1)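 Cells grown at 37 °C in humidified 5% CO2. K562, C26 and HCT lines in RPMI-1640; other lines in DMEM; both media with 10% FBS, penicillin and streptomycin. 1000 cells/well seeded, incubated overnight, then compound at various doses for 48 h. MTT added for 4 h, formazan dissolved in DMSO, absorbance read at 590 nm. IC50 from dose–response curves, mean ± SEM of at least three independent experiments.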

HepG2 [4] = assay: Induction of cell cycle arrest in human HepG2 cells assessed as accumulation at S phase phase at 50 nM after 24 hrs by propidium iodide staining based flow cytometry (reference value: 30.6%); format: functional
K562 = assay: Antiproliferative activity against human K562 cells assessed as inhibition of cell proliferation after 48 hrs by MTT assay; format: functional, cell-based; conditions: K562, 48 h; outline: as §1
HepG2 [5] = assay: Induction of cell cycle arrest in human HepG2 cells assessed as accumulation at G2/M phase phase at 50 nM after 24 hrs by propidium iodide staining based flow cytometry (reference value: 11.2%); format: functional
Rattus norvegicus [6] = assay: Systemic clearance in rat at 9 mg/kg, po; format: ADME, organism-based; set-up: dose 9 mg/kg, route oral; conditions: in vivo
HepG2 [7] = assay: Induction of apoptosis in human HepG2 cells assessed as viable cells at 200 nM after 24 hrs by annexin-V-FITC and propidium iodide staining based flow cytometry (reference value: 93.2%); format: functional; conditions: HepG2, 24 h, read-out: Activity
HepG2 [8] = assay: Induction of cell cycle arrest in human HepG2 cells assessed as accumulation at G2/M phase phase at 100 nM after 24 hrs by propidium iodide staining based flow cytometry (reference value: 11.2%); format: functional
[9] = Antiproliferative activity against human A2780S cells assessed as inhibition of cell proliferation after 48 hrs by MTT assay; format: functional, cell-based; conditions: A2780, 48 h
Outline: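 Cells grown in DMEM with 10% FBS, penicillin/streptomycin at 37 °C, 5% CO2. 1000 cells/well seeded, incubated overnight, then exposed to various doses for 48 h. MTT added for 4 h, formazan dissolved in DMSO, absorbance read at 590 nm. IC50 = concentration inhibiting proliferation by 50%, mean ± SEM of dose–response curves from at least three independent experiments.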

MCF7 [10] = assay: Antiproliferative activity against human MCF7 cells assessed as inhibition of cell proliferation after 48 hrs by MTT assay; format: functional, cell-based; conditions: MCF7, 48 h; outline: as §1
HepG2 [11] = assay: Induction of apoptosis in human HepG2 cells assessed as viable cells at 100 nM after 48 hrs by annexin-V-FITC and propidium iodide staining based flow cytometry (reference value: 93.2%); format: functional; conditions: HepG2, 48 h, read-out: Activity
[12] = Antiproliferative activity against human ES2 cells assessed as inhibition of cell proliferation after 48 hrs by MTT assay; format: functional, cell-based; conditions: ES-2, 48 h
AGS = assay: Antiproliferative activity against human AGS cells assessed as inhibition of cell proliferation after 48 hrs by MTT assay; format: functional, cell-based; outline: as §1
[13] = Antiproliferative activity against human HCT15 cells assessed as inhibition of cell proliferation after 48 hrs by MTT assay; format: functional, cell-based; conditions: HCT-15, 48 h; outline: as §1
[14] = Antiproliferative activity against mouse C26 cells assessed as inhibition of cell proliferation after 48 hrs by MTT assay; format: functional, cell-based; conditions: C26, 48 h; outline: as §1
HepG2 [15] = assay: Induction of apoptosis in human HepG2 cells assessed as necrotic cells at 200 nM after 24 hrs by annexin-V-FITC and propidium iodide staining based flow cytometry (reference value: 2.16%); format: functional
Outline: (§2)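 HepG2 cells treated with 50, 100 or 200 nM compound or DMSO vehicle for 24 or 48 h at 37 °C. Labeled with annexin-V-FITC and PI and analyzed by flow cytometry. Cells classified as early apoptotic (annexin-V+/PI−), late apoptotic (annexin-V+/PI+) or necrotic (annexin-V−/PI+).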

HepG2 [16] = assay: Induction of apoptosis in human HepG2 cells assessed as late apoptotic cells at 50 nM after 48 hrs by annexin-V-FITC and propidium iodide staining based flow cytometry (reference value: 1.03%); format: functional; outline: as §2
Rattus norvegicus [17] = assay: Volume of distribution at steady state in rat at 9 mg/kg, po; format: ADME, organism-based; set-up: dose 9 mg/kg, route oral; conditions: in vivo
[18] = Antiproliferative activity against human HCT116 cells assessed as inhibition of cell proliferation after 48 hrs by MTT assay; format: functional, cell-based; conditions: HCT-116, 48 h
HepG2 [19] = assay: Antiproliferative activity against human HepG2 cells assessed as inhibition of cell proliferation after 48 hrs by MTT assay; format: functional, cell-based; conditions: hepg2; outline: as §1
HepG2 [20] = assay: Induction of cell cycle arrest in human HepG2 cells assessed as accumulation at S phase phase at 200 nM after 24 hrs by propidium iodide staining based flow cytometry (reference value: 30.6%); format: functional
HepG2 [21] = assay: Induction of cell cycle arrest in human HepG2 cells assessed as accumulation at G0/G1 phase at 200 nM after 24 hrs by propidium iodide staining based flow cytometry (reference value: 58.2%); format: functional
A2780cisR = assay: Resistance index, ratio of IC50 for cisplatin resistant human […] cells to IC50 for parental human […] cells; format: functional
HepG2 [22] = assay: Induction of apoptosis in human HepG2 cells assessed as late apoptotic cells at 100 nM after 48 hrs by annexin-V-FITC and propidium iodide staining based flow cytometry (reference value: 1.03%); format: functional; outline: as §2
HCT-8 = assay: Resistance index, ratio of IC50 for taxol resistant human HCT8 cells to IC50 for parental human HCT8 cells; format: functional
MCF7 [23] = assay: Resistance index, ratio of IC50 for adriamycin resistant human MCF7 cells to IC50 for parental human MCF7 cells; format: functional
[24] = Cmax in rat at 9 mg/kg, po; format: ADME, organism-based; set-up: dose 9 mg/kg, route oral; conditions: in vivo
Outline: (§3)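 Rat pharmacokinetics; oral and intravenous dosing, with group sizes of 5, 5 and 4 rats. Parameters derived: systemic clearance, volume of distribution, area under the plasma concentration–time curve, maximum plasma concentration and percent oral bioavailability.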

HepG2 [25] = assay: Induction of apoptosis in human HepG2 cells assessed as necrotic cells at 100 nM after 48 hrs by annexin-V-FITC and propidium iodide staining based flow cytometry (reference value: 2.16%); format: functional; outline: as §2
HepG2 [26] = assay: Induction of apoptosis in human HepG2 cells assessed as necrotic cells at 50 nM after 48 hrs by annexin-V-FITC and propidium iodide staining based flow cytometry (reference value: 2.16%); format: functional
[27] = Antiproliferative activity against human HCT8 cells assessed as inhibition of cell proliferation after 48 hrs by MTT assay; format: functional, cell-based; conditions: HCT-8, 48 h; outline: as §1
NCI-H358 = assay: Antiproliferative activity against human NCI-H358 cells assessed as inhibition of cell proliferation after 48 hrs by MTT assay; format: functional, cell-based; conditions: NCI-H358, 48 h; outline: as §1
[28] = Cmax in rat at 2.25 mg/kg, iv; format: ADME, organism-based; set-up: dose 2.25 mg/kg, route intravenous; conditions: in vivo; outline: as §3
Rattus norvegicus [29] = assay: AUC in rat at 2.25 mg/kg, iv; format: ADME, organism-based, Plasma; set-up: dose 2.25 mg/kg, route intravenous; conditions: in vivo; outline: as §3

COc1ccc(/C=C/C(=O)c2ccc(OC)c3c2OC(C)(C)C=C3)cc1N
bioavailability [1]: 28% | Activity (HepG2 [2]): 3.54% | pIC50 [3]: 7.74 | Activity (HepG2 [4]): 23.9% | pIC50 (K562): 7.74 | Activity (HepG2 [5]): 19.5% | CL (Rattus norvegicus [6]): 98.3 mL/min/kg | viability at 0.2 µM (HepG2 [7]): 63.1% | Activity (HepG2 [8]): 37.4% | pIC50 [9]: 7.70 | pIC50 (MCF7 [10]): 7.57 | viability at 0.1 µM (HepG2 [11]): 48.8% | pIC50 [12]: 8.10 | pIC50 (AGS): 8.00 | pIC50 [13]: 7.72 | pIC50 [14]: 7.59 | Activity (HepG2 [15]): 1.95% | Activity (HepG2 [16]): 17.69% | Vdss (Rattus norvegicus [17]): 25 L/kg | pIC50 [18]: 7.68 | pIC50 (HepG2 [19]): 8.10 | Activity (HepG2 [20]): 19.1% | Activity (HepG2 [21]): 37.6% | Ratio IC50 (A2780cisR): 0.7 | Activity (HepG2 [22]): 29.45% | Ratio IC50 (HCT-8): 9.5 | Ratio IC50 (MCF7 [23]): 1.6 | Cmax [24]: 519 ng/mL | Activity (HepG2 [25]): 5.45% | Activity (HepG2 [26]): 2.76% | pIC50 [27]: 7.80 | pIC50 (NCI-H358): 7.92 | Cmax [28]: 2940 ng/mL | AUC (Rattus norvegicus [29]): 1810 ng·h/mL
